The nature of data set [1]: folding enthalpy; higher = less favourable; fluorescence melt of hairpins on a sequencing array, two-state fit. Conditions: sodium 0.088 M. In a few lines:
(§1)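 In 50 mM Na-HEPES pH 8.0 containing 25 mM NaCl, hairpins from the library on a sequenced MiSeq flow cell were imaged for Cy3 fluorescence at 2.5 °C steps up to 60 °C, with Cy3 and quencher oligos annealed. After normalisation to pre-quench Cy3 and to control constructs, two-state fits with bootstrapping gave melting temperature and folding enthalpy. Four replicates were combined by inverse-variance weighting, and fitted temperatures were shifted up by 9.35 °C to match UV melts.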

The nature of data set [2]: melting temperature; fluorescence melt of hairpins on a sequencing array, two-state fit, raised by 9.35 °C to match UV melts. Conditions: sodium 0.088 M. A digest of the protocol:
as §1

On to GCCGGCGGAAACGCCGAC (.(((((....))))).), for which the folding enthalpy in data set [1] was -10.3 kcal/mol. Besides, in data set [2], the Tm came out at 59.4 °C.

For the sequence GCCGGGCGAAAGCCAAGC ((..(((....)))..)), the folding enthalpy in data set [1] is -14.5 kcal/mol. Besides, in data set [2], the Tm amounted to 46.8 °C.

Turning to GCCGGGCGAAAGCCTAGC ((..(((....)))..)), in data set [1], the folding enthalpy was -13.6 kcal/mol. In addition, in data set [2], the Tm worked out at 44.1 °C.

GCCGGGGGAAACCCTGGC (((.(((....))).))): the folding enthalpy in data set [1] is -40.9 kcal/mol. Moreover, in data set [2], the Tm turned out to be 65.4 °C.

Take GCCGGGTCGAAAGACGGC (((..(((....)))))): the folding enthalpy in data set [1] was -31 kcal/mol. Moreover, the Tm in data set [2] was found to be 54.9 °C.

As to GCCGGTCCGAAAGGAGGC (((..(((....)))))), in data set [1], the folding enthalpy is -21.9 kcal/mol. In data set [2], the Tm worked out at 48 °C.

GCCGGTGCGAAAGCAGGC (((..(((....)))))): the folding enthalpy in data set [1] is -17.1 kcal/mol. Besides, in data set [2], the Tm is 56.8 °C.

Turning to GCCGGTGGAAACGTCGGC ((((..(....)..)))), the folding enthalpy in data set [1] is -42 kcal/mol. In addition, in data set [2], the Tm worked out at 52.3 °C.

As for GCCGTAGGAAACCACGGC (((((.(....).))))), in data set [1], the folding enthalpy was -34.2 kcal/mol. Besides, in data set [2], the Tm is 54.4 °C.

Consider GCCGTAGGAAACTACAGC ((.((((....)))).)), for which the folding enthalpy in data set [1] was -11.7 kcal/mol. Besides, the Tm in data set [2] is 39.6 °C.

With GCCGTCGAAAGACCCGGC ((((((....)))..))), the folding enthalpy in data set [1] is -18.3 kcal/mol. For the same sequence, the Tm in data set [2] amounted to 47.9 °C.

Take GCCGTCGAAAGACCTGGC ((((((....)))..))): in data set [1], the folding enthalpy was -19.8 kcal/mol. Besides, the Tm in data set [2] was found to be 44.7 °C.

Take GCCGTCGAAAGACGAGGC ((((((....)))..))): the folding enthalpy in data set [1] was -17.8 kcal/mol. Also, in data set [2], the Tm was determined as 55.5 °C.

GCCGTCGAAAGACTCGGC ((((((....)))..))): the folding enthalpy in data set [1] is -23.8 kcal/mol. For the same sequence, the Tm in data set [2] worked out at 48.8 °C.

Turning to GCCGTCGAAAGACTTGGC ((((((....)))..))), the folding enthalpy in data set [1] was -17.2 kcal/mol. For the same sequence, in data set [2], the Tm was determined as 50.5 °C.

Consider GCCGTCGCGAAAGCGGGC (((..(((....)))))), for which the folding enthalpy in data set [1] is -17.9 kcal/mol. The Tm in data set [2] came out at 54.5 °C.

On to GCCGTGCGAAAGCAACGC ((..(((....)))..)), for which the folding enthalpy in data set [1] is -10.9 kcal/mol. For the same sequence, the Tm in data set [2] stood at 54.1 °C.

For the sequence GCCGTGCGAAAGCACCGC ((.((((....)))).)), the folding enthalpy in data set [1] is -16 kcal/mol. Moreover, in data set [2], the Tm came to 55.8 °C.

Consider GCCGTGCGAAAGCACTGC ((.((((....)))).)), for which the folding enthalpy in data set [1] was -14.4 kcal/mol. The Tm in data set [2] turned out to be 61.8 °C.

As to GCCGTGCGAAAGCCCCGC ((.(.((....)).).)), the folding enthalpy in data set [1] is -9.26 kcal/mol. In data set [2], the Tm came to 29.3 °C.

For GCCGTGCGAAAGCGTGGC (((..((....))..))), the folding enthalpy in data set [1] was -37.1 kcal/mol. Further, the Tm in data set [2] came to 63.4 °C.

Consider GCCGTGCGAAAGCTCAGC ((.(.((....)).).)), for which the folding enthalpy in data set [1] was -15.4 kcal/mol. Also, the Tm in data set [2] was determined as 40.4 °C.

On to GCCGTGCGAAAGCTCTGC ((.(.((....)).).)), for which, in data set [1], the folding enthalpy is -12.2 kcal/mol. Also, in data set [2], the Tm is 37.7 °C.

Consider GCCGTGGGAAACTACGGC (((((.(....).))))), for which, in data set [1], the folding enthalpy is -42.8 kcal/mol. Also, in data set [2], the Tm worked out at 61.1 °C.

As for GCCGTGTCGAAAGACGGC (((..(((....)))))), the folding enthalpy in data set [1] is -31.4 kcal/mol. The Tm in data set [2] came out at 58.9 °C.

As to GCCGTTCGAAAGAAAGGC (((.(((....))).))), in data set [1], the folding enthalpy was -28.8 kcal/mol. The Tm in data set [2] was found to be 59.3 °C.

Consider GCCGTTCGAAAGAATGGC (((.(((....))).))), for which the folding enthalpy in data set [1] is -40.1 kcal/mol. In addition, the Tm in data set [2] was determined as 62.6 °C.

For GCCGTTGGAAACAATGGC (((.(((....))).))), the folding enthalpy in data set [1] was -36.6 kcal/mol. Further, in data set [2], the Tm amounted to 55.8 °C.

For the sequence GCCGTTTCGAAAGAAGGC (((..(((....)))))), the folding enthalpy in data set [1] was -22.4 kcal/mol. The Tm in data set [2] amounted to 44.3 °C.

On to GCCTAAACGAAAGTTGGC (((..(((....)))))), for which the folding enthalpy in data set [1] is -24.9 kcal/mol. Further, the Tm in data set [2] was 46.7 °C.

In the case of GCCTAAGCGAAAGCTGGC (((..(((....)))))), the folding enthalpy in data set [1] is -24.3 kcal/mol. Besides, in data set [2], the Tm turned out to be 52.3 °C.

GCCTACGAAAGTAAAGGC ((((((....)))..))): the folding enthalpy in data set [1] is -41.2 kcal/mol. The Tm in data set [2] is 50.2 °C.

GCCTACGAAAGTAATGGC ((((((....)))..))): in data set [1], the folding enthalpy was -24.8 kcal/mol. Further, in data set [2], the Tm amounted to 45.3 °C.

As for GCCTACGAAAGTAGGGC ((((((....))).))), the folding enthalpy in data set [1] was -16.4 kcal/mol. Besides, in data set [2], the Tm stood at 61.8 °C.

On to GCCTACGGAAACGCAAGC ((.(.((....)).).)), for which the folding enthalpy in data set [1] was -11.9 kcal/mol. For the same sequence, the Tm in data set [2] came to 26.9 °C.

GCCTACGGAAACGTGGGC (((.(((....))).))): the folding enthalpy in data set [1] is -39.2 kcal/mol. Moreover, the Tm in data set [2] was found to be 58.6 °C.

These data come from the array DNA melting data of Ke et al. (doi:10.1101/2024.01.08.574731).
